Measured values as given in article PMC3929337 (Biochemistry, 2014).

Experiments:
[1] = system: Aβ peptide variants in PS1 mutant-expressing cell lines; settings: cited from earlier work
[2] = system: Notch 1 receptor (NΔE) proteolysis, NICD; assay: Cell-based Notch proteolytic processing assay; design: species or system human; settings: H4-APP751/NΔE cells, 24 h; lowest concentration tested
How it was run: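 H4 human neuroglioma cells stably overexpressing human APP751 were transfected with Myc-tagged NΔE Notch and treated for a further 24 h with serially diluted test compound, DMSO vehicle, or a dipeptidic γ-secretase inhibitor as positive control. Concentrations ranged up to 30 μM. Cells were harvested 48 h post-transfection. Lysates were Western blotted with anti-Myc for NΔE/NICD, an APP C-terminal antibody for holo-APP, C99 and C83, and anti-β-actin as loading control.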

SMILES: CC(C)CC[C@H](c1ccc(Cl)cc1)N1CC[C@@H](CC(=O)O)C[C@H]1c1ccc(C(F)(F)F)cc1 [GSM-1]
- effect on Aβ peptide variants, G384A PS1 mutant ([1]; G384A PS1 mutant): effectively lowered Aβ42, Aβ40, and Aβ37
- effect on Aβ38 levels, PS1 mutants L166P and N135S ([1]; PS1 mutants L166P and N135S): increases in Aβ38 levels
- inhibition of Aβ42, PS1 mutants L166P and N135S ([1]; PS1 mutants L166P and N135S): resistant

SMILES: C[C@H](NC(=O)Cc1cc(F)cc(F)c1)C(=O)NC(C(=O)OC(C)(C)C)c1ccccc1 (stereo partly drawn) [DAPT, N-[N-(3,5-difluorophenacetyl)-L-alanyl]-S-phenylglycine tert-butyl ester]
- concentration at which inhibition of NICD occurred [2]: ≤ 300 nM

SMILES: COc1cc(/C=C2\CCCN([C@@H](C)c3ccc(F)cc3)C2=O)ccc1-n1cnc(C)c1 [Eisai]
- effects on Aβ38 and Aβ42 in PS1 mutant cell lines [1]: behaved like the “TorreyPines” compound
